Laboratory results from ChEMBL document CHEMBL1926550, “Synthesis and antibacterial activity of naphthyridone derivatives containing mono/difluoro-methyloxime pyrrolidine scaffolds” (2012).
In brackets after ≈: the same amount, converted by molar mass.

Columns and labels:
Format in all cases: functional
[1] = system: Escherichia coli; assay: Antibacterial activity against Escherichia coli 10-1 after 18 hrs by two fold serial dilution method; settings: 10-1, 18 h
Summary of the method: (§1)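 Agar two-fold serial dilution in melted Mueller-Hinton agar, final concentrations 128 down to 0.008 μg/mL. Plates inoculated with 10⁴ cfu and incubated at 35 °C for 18 h. MIC taken as the lowest concentration giving no visible growth on the plate.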

[2] = system: Escherichia coli; assay: Antibacterial activity against Escherichia coli 10-2 after 18 hrs by two fold serial dilution method; settings: 10-2, 18 h; summary of the method: as §1
[3] = system: Escherichia coli; assay: Antibacterial activity against Escherichia coli 10-3 after 18 hrs by two fold serial dilution method; settings: 10-3, 18 h; summary of the method: as §1
[4] = system: Klebsiella pneumoniae; assay: Antibacterial activity against Klebsiella pneumoniae 09-2 after 18 hrs by two fold serial dilution method; settings: 09-2, 18 h; summary of the method: as §1
[5] = system: Klebsiella pneumoniae; assay: Antibacterial activity against Klebsiella pneumoniae 10-1 after 18 hrs by two fold serial dilution method; settings: 10-1, 18 h; summary of the method: as §1
[6] = system: Klebsiella pneumoniae; assay: Antibacterial activity against Klebsiella pneumoniae 10-3 after 18 hrs by two fold serial dilution method; settings: 10-3, 18 h; summary of the method: as §1
[7] = system: Pseudomonas aeruginosa; assay: Antibacterial activity against Pseudomonas aeruginosa ATCC 27853 after 18 hrs by two fold serial dilution method; settings: ATCC 27853, 18 h; summary of the method: as §1
[8] = system: Pseudomonas aeruginosa; assay: Antibacterial activity against Pseudomonas aeruginosa 10-1 after 18 hrs by two fold serial dilution method; settings: 10-1, 18 h; summary of the method: as §1
[9] = system: Pseudomonas aeruginosa; assay: Antibacterial activity against Pseudomonas aeruginosa 10-2 after 18 hrs by two fold serial dilution method; settings: 10-2, 18 h; summary of the method: as §1
[10] = system: Pseudomonas aeruginosa; assay: Antibacterial activity against Pseudomonas aeruginosa 10-3 after 18 hrs by two fold serial dilution method; settings: 10-3, 18 h; summary of the method: as §1
[11] = system: Staphylococcus epidermidis; assay: Antibacterial activity against methicillin-resistant Staphylococcus epidermidis 10-4 after 18 hrs by two fold serial dilution method; settings: 10-4, 18 h
Summary of the method: (§2)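 Agar two-fold serial dilution in melted Mueller-Hinton agar, 128 to 0.008 μg/mL. Plates inoculated with 10⁴ cfu, incubated 35 °C for 18 h. MIC taken as lowest concentration giving no visible growth on the plate.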

[12] = system: Staphylococcus aureus; assay: Antibacterial activity against methicillin-resistant Staphylococcus aureus 10-2 infected KM mouse systemic infection model assessed as decrease in mouse mortality administered orally twice after 1 and 4 hrs post infection measured up to 7 days; settings: 10-2, po
Summary of the method: (§3)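 Strains grown on MH agar at 35 °C for 18 h, suspended in gastric mucin. Male KM mice (19–21 g), groups of 10, infected intraperitoneally with 0.5 mL at 5–10× MLD. Four oral dose levels per drug at 1 and 4 h post infection. Mortality followed 7 days; ED50 with 95% confidence limits by Bliss method.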

[13] = system: Staphylococcus epidermidis; assay: Antibacterial activity against methicillin-resistant Staphylococcus epidermidis 10-4 infected KM mouse systemic infection model assessed as decrease in mouse mortality administered orally twice after 1 and 4 hrs post infection measured up to 7 days; settings: 10-4, po; summary of the method: as §3
[14] = system: Escherichia coli; assay: Antibacterial activity against Escherichia coli 10-2 infected KM mouse systemic infection model assessed as decrease in mouse mortality administered orally twice after 1 and 4 hrs post infection measured up to 7 days; settings: 10-2, po; summary of the method: as §3
[15] = system: Klebsiella pneumoniae; assay: Antibacterial activity against Klebsiella pneumoniae 10-3 infected KM mouse systemic infection model assessed as decrease in mouse mortality administered orally twice after 1 and 4 hrs post infection measured up to 7 days; settings: 10-3, po; summary of the method: as §3
[16] = system: Pseudomonas aeruginosa; assay: Antibacterial activity against Pseudomonas aeruginosa 10-1 infected KM mouse systemic infection model assessed as decrease in mouse mortality administered orally twice after 1 and 4 hrs post infection measured up to 7 days; settings: 10-1, po; summary of the method: as §3
[17] = system: Staphylococcus epidermidis; assay: Ratio of ciprofloxacin ED50 to compound ED50 for methicillin-resistant Staphylococcus epidermidis 10-4 infected KM mouse systemic infection model
[18] = system: Staphylococcus epidermidis; assay: Ratio of gemifloxacin ED50 to compound ED50 for methicillin-resistant Staphylococcus epidermidis 10-4 infected KM mouse systemic infection model
[19] = system: Enterococcus faecium; assay: Antibacterial activity against Enterococcus faecium 09-1 after 18 hrs by two fold serial dilution method; settings: 09-1, 18 h; summary of the method: as §1
[20] = system: Staphylococcus aureus; assay: Antibacterial activity against Staphylococcus aureus ATCC 25923 after 18 hrs by two fold serial dilution method; settings: ATCC 25923, 18 h; summary of the method: as §1
[21] = system: Staphylococcus aureus; assay: Antibacterial activity against methicillin-resistant Staphylococcus aureus 10-1 after 18 hrs by two fold serial dilution method; settings: 10-1, 18 h; summary of the method: as §2
[22] = system: Staphylococcus aureus; assay: Antibacterial activity against methicillin-resistant Staphylococcus aureus 10-2 after 18 hrs by two fold serial dilution method; settings: 10-2, 18 h; summary of the method: as §2
[23] = system: Staphylococcus aureus; assay: Antibacterial activity against methicillin-resistant Staphylococcus aureus 10-3 after 18 hrs by two fold serial dilution method; settings: 10-3, 18 h; summary of the method: as §2
[24] = system: Staphylococcus aureus; assay: Antibacterial activity against methicillin-resistant Staphylococcus aureus 10-4 after 18 hrs by two fold serial dilution method; settings: 10-4, 18 h; summary of the method: as §2
[25] = system: Staphylococcus aureus; assay: Antibacterial activity against methicillin-sensitive Staphylococcus aureus 10-1 after 18 hrs by two fold serial dilution method; settings: 10-1, 18 h; summary of the method: as §1
[26] = system: Staphylococcus aureus; assay: Antibacterial activity against methicillin-sensitive Staphylococcus aureus 10-2 after 18 hrs by two fold serial dilution method; settings: 10-2, 18 h; summary of the method: as §1
[27] = system: Staphylococcus aureus; assay: Antibacterial activity against methicillin-sensitive Staphylococcus aureus 10-3 after 18 hrs by two fold serial dilution method; settings: 10-3, 18 h; summary of the method: as §1
[28] = system: Staphylococcus aureus; assay: Antibacterial activity against methicillin-sensitive Staphylococcus aureus 10-4 after 18 hrs by two fold serial dilution method; settings: 10-4, 18 h; summary of the method: as §1
[29] = system: Staphylococcus aureus; assay: Antibacterial activity against methicillin-sensitive Staphylococcus aureus 10-5 after 18 hrs by two fold serial dilution method; settings: 10-5, 18 h; summary of the method: as §1
[30] = system: Staphylococcus aureus; assay: Antibacterial activity against methicillin-sensitive Staphylococcus aureus 10-6 after 18 hrs by two fold serial dilution method; settings: 10-6, 18 h; summary of the method: as §1
[31] = system: Staphylococcus epidermidis; assay: Antibacterial activity against methicillin-resistant Staphylococcus epidermidis 10-1 after 18 hrs by two fold serial dilution method; settings: 10-1, 18 h; summary of the method: as §2
[32] = system: Staphylococcus epidermidis; assay: Antibacterial activity against methicillin-resistant Staphylococcus epidermidis 10-2 after 18 hrs by two fold serial dilution method; settings: 10-2, 18 h; summary of the method: as §2
[33] = system: Staphylococcus epidermidis; assay: Antibacterial activity against methicillin-sensitive Staphylococcus epidermidis 10-1 after 18 hrs by two fold serial dilution method; settings: 10-1, 18 h; summary of the method: as §1
[34] = system: Staphylococcus epidermidis; assay: Antibacterial activity against methicillin-sensitive Staphylococcus epidermidis 10-2 after 18 hrs by two fold serial dilution method; settings: 10-2, 18 h; summary of the method: as §1
[35] = system: Streptococcus pneumoniae; assay: Antibacterial activity against Streptococcus pneumoniae 10-1 after 18 hrs by two fold serial dilution method; settings: 10-1, 18 h; summary of the method: as §1
[36] = system: Enterococcus faecium; assay: Antibacterial activity against Enterococcus faecium 09-2 after 18 hrs by two fold serial dilution method; settings: 09-2, 18 h; summary of the method: as §1
[37] = system: Enterococcus faecium; assay: Antibacterial activity against Enterococcus faecium 09-3 after 18 hrs by two fold serial dilution method; settings: 09-3, 18 h; summary of the method: as §1
[38] = system: Enterococcus faecium; assay: Antibacterial activity against Enterococcus faecium 09-4 after 18 hrs by two fold serial dilution method; settings: 09-4, 18 h; summary of the method: as §1
[39] = system: Enterococcus faecium; assay: Antibacterial activity against Enterococcus faecium 09-5 after 18 hrs by two fold serial dilution method; settings: 09-5, 18 h; summary of the method: as §1
[40] = system: Enterococcus faecium; assay: Antibacterial activity against Enterococcus faecium 09-6 after 18 hrs by two fold serial dilution method; settings: 09-6, 18 h; summary of the method: as §1
[41] = system: Enterococcus faecalis; assay: Antibacterial activity against Enterococcus faecalis 09-1 after 18 hrs by two fold serial dilution method; settings: 09-1, 18 h; summary of the method: as §1
[42] = system: Enterococcus faecalis; assay: Antibacterial activity against Enterococcus faecalis 09-2 after 18 hrs by two fold serial dilution method; settings: 09-2, 18 h; summary of the method: as §1
[43] = system: Escherichia coli; assay: Antibacterial activity against Escherichia coli ATCC 25922 after 18 hrs by two fold serial dilution method; settings: ATCC 25922, 18 h; summary of the method: as §1
[44] = system: Escherichia coli; assay: Antibacterial activity against Escherichia coli 09-1 after 18 hrs by two fold serial dilution method; settings: 09-1, 18 h; summary of the method: as §1
[45] = system: Escherichia coli; assay: Antibacterial activity against Escherichia coli 09-2 after 18 hrs by two fold serial dilution method; settings: 09-2, 18 h; summary of the method: as §1
[46] = system: Escherichia coli; assay: Antibacterial activity against Escherichia coli 09-3 after 18 hrs by two fold serial dilution method; settings: 09-3, 18 h; summary of the method: as §1

`NCC1CN(c2nc3c(cc2F)c(=O)c(C(=O)O)cn3C2CC2)C/C1=N\OCF` (racemic) showed an MIC [1] of 32 µg/mL (≈ 78.6 µM), an MIC [2] of 0.5 µg/mL (≈ 1.23 µM) and an MIC [3] of 16 µg/mL (≈ 39.3 µM). The MIC [4] was 32 µg/mL (≈ 78.6 µM), the MIC [5] was 0.03 µg/mL (≈ 0.0736 µM) and the MIC [6] was 0.5 µg/mL (≈ 1.23 µM). For the same compound, the MIC [7] was 0.5 µg/mL (≈ 1.23 µM), the MIC [8] was 0.5 µg/mL (≈ 1.23 µM) and the MIC [9] was 32 µg/mL (≈ 78.6 µM). For the same compound, the MIC [10] was 4 µg/mL (≈ 9.82 µM), the MIC [11] was 2 µg/mL (≈ 4.91 µM) and the ED50 [12] was 16.9 mg/kg. The ED50 [13] was 8 mg/kg, the ED50 [14] was 8.79 mg/kg and the ED50 [15] was greater than 160 mg/kg. For the same compound, the ED50 [16] was 39.3 mg/kg, the Ratio ED50 [17] was 3.1 and the Ratio ED50 [18] was 3. The MIC [19] was 32 µg/mL (≈ 78.6 µM), the MIC [20] was 0.015 µg/mL (≈ 0.0368 µM) and the MIC [21] was 32 µg/mL (≈ 78.6 µM). It also gave an MIC [22] of 2 µg/mL (≈ 4.91 µM), an MIC [23] of 32 µg/mL (≈ 78.6 µM) and an MIC [24] of 64 µg/mL (≈ 157 µM). It also gave an MIC [25] of 0.06 µg/mL (≈ 0.147 µM), an MIC [26] of 8 µg/mL (≈ 19.6 µM) and an MIC [27] of 0.03 µg/mL (≈ 0.0736 µM). The MIC [28] was 0.25 µg/mL (≈ 0.614 µM), the MIC [29] was 0.125 µg/mL (≈ 0.307 µM) and the MIC [30] was 0.5 µg/mL (≈ 1.23 µM). The MIC [31] was 2 µg/mL (≈ 4.91 µM), the MIC [32] was 1 µg/mL (≈ 2.45 µM) and the MIC [33] was 32 µg/mL (≈ 78.6 µM). For the same compound, the MIC [34] was 64 µg/mL (≈ 157 µM), the MIC [35] was 0.06 µg/mL (≈ 0.147 µM) and the MIC [36] was 32 µg/mL (≈ 78.6 µM). The MIC [37] was 16 µg/mL (≈ 39.3 µM), the MIC [38] was 0.06 µg/mL (≈ 0.147 µM) and the MIC [39] was 32 µg/mL (≈ 78.6 µM). The MIC [40] was 0.03 µg/mL (≈ 0.0736 µM), the MIC [41] was 8 µg/mL (≈ 19.6 µM) and the MIC [42] was 32 µg/mL (≈ 78.6 µM). For the same compound, the MIC [43] was 0.008 µg/mL (≈ 0.0196 µM), the MIC [44] was 32 µg/mL (≈ 78.6 µM) and the MIC [45] was 32 µg/mL (≈ 78.6 µM). The MIC [46] was 32 µg/mL (≈ 78.6 µM).
